Results taken from ChEMBL document CHEMBL3108713, “Identification of ML251, a Potent Inhibitor of T. brucei and T. cruzi Phosphofructokinase” (ACS Med Chem Lett, 2014).
In brackets after ≈: the same amount, converted by molar mass. Activity calls are given as the source filed them. The calls are words filed in the database; no cut-off is given here.

Key:
[1] = molecular target: T1, ATP-dependent 6-phosphofructokinase (Trypanosoma cruzi) (UniProt Q4E657); test: Inhibition of Trypanosoma cruzi PFK at 57 uM
T1 sequence (whole entry): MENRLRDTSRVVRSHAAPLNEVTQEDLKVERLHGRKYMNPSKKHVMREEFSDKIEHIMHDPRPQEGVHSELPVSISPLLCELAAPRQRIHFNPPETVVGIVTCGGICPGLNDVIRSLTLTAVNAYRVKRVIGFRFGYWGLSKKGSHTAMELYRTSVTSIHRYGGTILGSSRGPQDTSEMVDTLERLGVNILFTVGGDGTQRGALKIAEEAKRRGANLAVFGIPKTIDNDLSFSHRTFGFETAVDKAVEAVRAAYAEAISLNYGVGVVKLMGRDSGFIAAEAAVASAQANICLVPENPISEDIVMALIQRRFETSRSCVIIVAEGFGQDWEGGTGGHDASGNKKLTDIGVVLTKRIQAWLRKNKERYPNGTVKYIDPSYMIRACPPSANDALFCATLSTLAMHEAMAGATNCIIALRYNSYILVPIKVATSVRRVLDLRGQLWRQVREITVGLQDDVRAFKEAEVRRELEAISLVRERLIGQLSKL
Method in brief: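 PFK activity is measured by coupling ADP production to ADP-Glo luciferase luminescence at end point. Percent inhibition is recorded at 57 μM, the highest concentration of the dose series, with at least 3 separate experiments averaged.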

[2] = molecular target: T2, ATP-dependent 6-phosphofructokinase (Trypanosoma cruzi, UniProt Q4E657); test: Inhibition of Trypanosoma cruzi PFK
T2 sequence (Q4E657 whole entry): T1 sequence (whole entry)

[3] = molecular target: T3, ATP-dependent 6-phosphofructokinase (Trypanosoma brucei) (UniProt O15648); test: Inhibition of Trypanosoma brucei PFK-mediated ADP production using ATP/fructose-6-phosphate as substrate at 57 uM by luciferase based luminescence assay
T3 sequence (whole entry): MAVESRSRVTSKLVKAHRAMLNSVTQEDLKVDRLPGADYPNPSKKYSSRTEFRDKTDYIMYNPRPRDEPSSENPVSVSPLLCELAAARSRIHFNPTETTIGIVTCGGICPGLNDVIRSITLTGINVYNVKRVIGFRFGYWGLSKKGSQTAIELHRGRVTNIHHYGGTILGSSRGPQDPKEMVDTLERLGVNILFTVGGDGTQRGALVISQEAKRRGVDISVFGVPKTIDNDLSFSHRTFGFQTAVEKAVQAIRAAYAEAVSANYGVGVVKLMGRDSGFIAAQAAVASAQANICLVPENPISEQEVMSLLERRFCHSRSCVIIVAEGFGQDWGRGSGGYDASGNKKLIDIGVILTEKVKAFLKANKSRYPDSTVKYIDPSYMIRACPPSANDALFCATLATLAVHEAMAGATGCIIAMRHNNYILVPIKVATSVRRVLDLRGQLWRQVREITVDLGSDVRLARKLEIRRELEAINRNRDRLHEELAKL
Method in brief: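 Recombinant T. brucei PFK; ADP formed by the enzyme is converted to a luminescent signal by a modified luciferase ADP-Glo detection, read at end point.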

[4] = molecular target: T4, ATP-dependent 6-phosphofructokinase (Trypanosoma brucei, UniProt O15648); test: Inhibition of Trypanosoma brucei PFK-mediated ADP production using ATP/fructose-6-phosphate as substrate by luciferase based luminescence assay
T4 sequence (O15648 whole entry): T3 sequence (whole entry)
Method in brief: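 Recombinant enzyme; ADP formed by PFK detected with modified luciferase (ADP-Glo) luminescent end-point in 1536-well format.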

[5] = Half life in rat liver microsomes; assay type: ADME
[6] = Half life in mouse liver microsomes; assay type: ADME, Microsome
[7] = Aqueous kinetic solubility of the compound; assay type: physicochemical; conditions: buffer; read-out: Kinetic_solubility
[8] = Cytotoxicity against human MRC5 cells assessed as intracellular ATP content after 72 hrs by Cell titer-Glo luminiscent assay; assay type: cell-based
[9] = tested on: Trypanosoma brucei brucei; test: Antitrypanosomal activity against Trypanosoma brucei brucei Lister 427 assessed as cell viability after 72 hrs by alamar blue assay; assay type: functional; conditions: for EC50: Lister 427, 72 h, read-out: ED50 (the source's name)
[10] = molecular target: T5, ATP-dependent 6-phosphofructokinase, muscle type (Oryctolagus cuniculus) (UniProt P00511); test: Inhibition of recombinant rabbit muscle PFK expressed in PFK-deficient Escherichia coli DF1020DE3 using ATP/fructose 6 phosphate as substrate at 1 uM; assay type: tissue-based; conditions: Muscle tissue
T5 sequence (whole entry): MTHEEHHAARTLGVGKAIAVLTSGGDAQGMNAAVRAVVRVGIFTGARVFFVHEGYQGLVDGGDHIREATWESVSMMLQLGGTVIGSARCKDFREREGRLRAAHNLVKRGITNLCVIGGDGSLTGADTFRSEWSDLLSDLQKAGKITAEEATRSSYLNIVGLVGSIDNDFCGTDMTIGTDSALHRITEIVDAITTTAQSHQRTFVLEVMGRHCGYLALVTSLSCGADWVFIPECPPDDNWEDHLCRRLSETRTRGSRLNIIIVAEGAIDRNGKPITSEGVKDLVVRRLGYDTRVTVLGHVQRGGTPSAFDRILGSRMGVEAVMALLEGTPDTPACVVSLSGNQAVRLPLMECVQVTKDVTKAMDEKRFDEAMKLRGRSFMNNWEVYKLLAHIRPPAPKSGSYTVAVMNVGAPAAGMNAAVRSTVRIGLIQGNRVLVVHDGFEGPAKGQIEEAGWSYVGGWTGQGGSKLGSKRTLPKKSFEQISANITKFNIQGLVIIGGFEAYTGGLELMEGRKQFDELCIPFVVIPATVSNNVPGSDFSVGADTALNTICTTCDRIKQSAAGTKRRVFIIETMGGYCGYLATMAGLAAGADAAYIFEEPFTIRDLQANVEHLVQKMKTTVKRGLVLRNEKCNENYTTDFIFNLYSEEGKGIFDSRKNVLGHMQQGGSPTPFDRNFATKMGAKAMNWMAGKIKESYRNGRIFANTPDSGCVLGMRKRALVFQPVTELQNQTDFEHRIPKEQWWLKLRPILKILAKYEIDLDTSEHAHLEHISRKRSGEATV

[11] = molecular target: T4, ATP-dependent 6-phosphofructokinase; test: Mixed type inhibition Trypanosoma brucei PFK using ATP as substrate by Line-weaver Burk plot analysis
Method in brief: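 Coupled biochemical PFK assay titrating ATP at several inhibitor levels (0, 1.5, 12.5, 50, 100 nM), F6P held saturating at 2 mM; initial velocities analysed by Lineweaver–Burk transformation, Ki from secondary plots.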

[12] = molecular target: T4, ATP-dependent 6-phosphofructokinase; test: Competitive inhibition Trypanosoma brucei PFK using fructose-6-phosphate as substrate by Line-weaver Burk plot analysis
Method in brief: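 Coupled biochemical PFK assay titrating F6P at several inhibitor levels (0, 1.5, 12.5, 50, 100 nM), ATP held saturating at 0.5 mM; initial velocities analysed by Lineweaver–Burk transformation, Ki from secondary plots.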

[13] = Metabolic stability in human plasma assessed as compound remaining after 2 hrs; assay type: ADME, cell-free; conditions: read-out: Stability
[14] = Metabolic stability in mouse plasma assessed as compound remaining after 2 hrs; assay type: ADME, cell-free; conditions: read-out: Stability
[15] = tested on: Trypanosoma brucei brucei; test: Antitrypanosomal activity against Trypanosoma brucei brucei Lister 427 assessed as cell viability at 1.3 to 33.3 ug/ml after 72 hrs by alamar blue assay; assay type: functional, organism-based
[16] = Half life in human liver microsomes; assay type: ADME

inhibition [1]	IC50 [2]	inhibition [3]	IC50 [4]	half-life [5]	half-life [6]	solubility kinetic [7]	EC50 [9]	inhibition [10]	Ki [11]	Ki [12]	remaining at 2 h [13]	remaining at 2 h [14]	half-life [16]	Compound	CC50 at 72 h [8]	Activity [9]	Activity [15]
> 80%	230 nM	> 80%	410 nM	0.162 h	6.8 h	23.3 µg/mL (≈ 52.9 µM)	26800 nM	–	–	–	–	–	–	Cc1cc(NS(=O)(=O)c2ccc(NC(=O)Cc3ccc(Cl)c(Cl)c3)cc2)no1	> 46000 nM	Dose-dependent effect	–
> 80%	172 nM	> 80%	15 nM	> 0.5 h	–	> 81 µg/mL	–	inactive	240 nM	52 nM	> 95%	> 95%	–	O=C(Cc1ccc(F)c(Cl)c1)Nc1ccc(S(=O)(=O)Nc2nncs2)cc1	> 46000 nM	–	inactive
> 80%	130 nM	> 80%	370 nM	> 0.5 h	3.85 h	> 81 µg/mL	16300 nM	–	–	–	> 95%	> 95%	5.5 h	O=C(Cc1ccc(Cl)c(Cl)c1)Nc1ccc(S(=O)(=O)Nc2ccon2)cc1	> 46000 nM	Dose-dependent effect	–
